An excerpt weighted towards active compounds, which were near 3.7% of everything screened.
KCNK9 inh: KCNK9 potassium channel inhibitors, primary screen, HEK293 cells, thallium flux. Potassium channel subfamily K member 9 (Homo sapiens), Q9NPC2. FluxOR thallium flux fluorescence; active compounds read low. B-score at 10 µM. hit rate 1.2% among 310,000;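 active = ratio B-score over 3 SD below the library mean, with starting fluorescence within 5 SD of its mean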;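 also: negative B-score means less thallium flux so channel inhibition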
KCNQ1 act: potentiators or activators of KCNQ1 channel, primary screen, cell-based, thallium flux, high-throughput | CHO-K1 KCNQ1, thallium flux FluxOR fluorescence; active compounds read high | B-score at 10 µM | hit rate 0.35% among 310,000;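 active = fluorescence ratio B-score, a plate-corrected score, at least three library SD, with initial intensity B-score within 5 SD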
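Assay system: stable KCNQ1 CHO-K1 line; medium: assay buffer, equal DMSO in all wells; timing: 90 min dye loading and 20 min compound exposure, both at room temperature; technique: kinetic FluxOR thallium fluorescence, 10-s 1-Hz baseline, 110-s post-stimulus read; read-out basis: B score of baseline-normalized fluorescence ratio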
KCNK3 inh: human KCNK3 channel inhibitors, primary screen, CHO cells, FluxOR thallium flux, B-score | Potassium channel subfamily K member 3 (Homo sapiens), O14649 | FluxOR fluorescence; active compounds read low | B-score at 10 µM | hit rate 0.84% among 340,000;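 active = B-score under library mean minus 4 SD, starting fluorescence ratio at most library mean plus 5 SD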;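 also: more negative B-score means stronger inhibition of thallium flux through KCNK3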
Target sequence (O14649 whole entry, looked up): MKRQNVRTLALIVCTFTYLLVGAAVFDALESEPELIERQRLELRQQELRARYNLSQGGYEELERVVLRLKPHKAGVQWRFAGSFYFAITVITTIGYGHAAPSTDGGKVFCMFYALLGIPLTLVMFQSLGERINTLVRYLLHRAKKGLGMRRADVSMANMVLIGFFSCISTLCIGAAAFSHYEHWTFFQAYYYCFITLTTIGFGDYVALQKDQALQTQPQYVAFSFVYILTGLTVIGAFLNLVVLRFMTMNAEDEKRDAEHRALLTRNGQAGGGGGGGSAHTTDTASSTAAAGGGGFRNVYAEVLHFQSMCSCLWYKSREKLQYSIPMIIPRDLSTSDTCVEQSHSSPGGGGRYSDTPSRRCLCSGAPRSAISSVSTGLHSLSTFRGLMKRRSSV
Kir21 block: inhibitors of mouse Kir2.1 inward-rectifier potassium channel | HEK293-Kir2.1, FluxOR thallium flux fluorescence; active compounds read low | B-score at 10 µM | hit rate 0.85% among 310,000 | AID 1672, 2009;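 active = fluorescence ratio B-score at or below minus 3 SD of library scores, with starting-brightness B-score within 2 SD, cut at about -4.2 in these data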;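 also: channel flux triggered by added potassium and thallium sulfate stimulus; B-score of peak minus minimum fluorescence over baseline after thallium stimulus; more negative B-score means stronger Kir2.1 block with less thallium influx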
KCNQ1 inh: inhibitors of human KCNQ1 channel, primary screen, cell-based, thallium flux, high-throughput | hit rate 1.3% among 310,000 | AID 2642, 2010 | CHO-K1 KCNQ1, FluxOR thallium flux fluorescence; active compounds read high | B-score at 10 µM;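 active = compounds whose thallium flux B-score, printed positive for inhibition, exceeds three library SD while starting fluorescence stays within three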;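 also: channel opened by potassium depolarization with thallium stimulus after 20 min compound exposure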
hERG protect: hERG rescue from dofetilide block, primary screen, cell-based, CHO-hERG, FluxOR thallium flux, dofetilide IC70. Voltage-gated inwardly rectifying potassium channel KCNH2 (Homo sapiens), Q12809. dofetilide IC70 present. hit rate 0.51% among 310,000. AID 1511, 2009. activation (rescue from dofetilide block), less the hit threshold, % at 10 µM;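 active = activation above the mean of controls blocked by dofetilide plus 5 SD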;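 also: thallium influx through hERG after potassium depolarization seen as dye fluorescence rise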
KCNK3 confirm: retest of human KCNK3 channel inhibitors, confirmation, CHO cells, FluxOR thallium flux, triplicate; shares compounds with KCNK3 inh; FluxOR fluorescence; 0% buffer, 100% carvedilol maximal block; ratio percent of control, % at 10 µM; hit rate 99% among 2,400;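 active = ratio percent of control, averaged over triplicates, above buffer control mean plus 5 SD, cut at about 64% in these data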;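 also: ratio is the fluorescence rise from min to max over baseline after thallium stimulus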
KCNK3 uninduced: thallium flux inhibition in non-induced cells, primary screen, counter-screen for KCNK3 inhibitor project, cell-based, non-induced KCNK3 line, FluxOR thallium, triplicate | hit rate 40% among 2,400 | thallium flux ratio (lower = more inhibition) at 10 µM | non-induced KCNK3 parental cells; active compounds read low | shares compounds with KCNK3 inh;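 active = thallium flux ratio, averaged over three wells, more than 5 SD below the buffer control mean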;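 also: host cells are CHO cells without KCNK3 induction; ratio is peak minus trough fluorescence over baseline then normalized to buffer controls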
An asterisk follows results filed as active; i = inactive; / = no result shown.

SMILES | KCNK9 inh | KCNQ1 act | KCNK3 inh | Kir21 block | KCNQ1 inh | hERG protect | KCNK3 confirm | KCNK3 uninduced
O=C(NNC(=S)NCc1ccccc1)c1ccc(Br)o1 | i | i | i | -0.69 | i | -2.1 | / | /
COc1ccc(C)cc1S(=O)(=O)N1CCN(c2cccc(C(F)(F)F)c2)CC1 | i | i | -10.5* | -1.22 | i | -7.1 | 103.0* | i
CCOC(=O)CSc1nc2c(c(-c3ccc(C)o3)c1C#N)CCCC2 | i | i | -9.32* | 1.12 | i | -9.3 | 97.7* | i
Cc1cccc2cc3c(N)c(C#N)sc3nc12 | i | i | i | -2.17 | i | -13.3 | / | /
C=CC[n+]1c(C)csc1Nc1ccc(C)cc1 | i | i | i | 0.15 | i | -8.2 | / | /
COc1cccc(-c2cccc(NC(=O)C3CCN(Cc4cccc(C)n4)CC3)c2)c1 | i | i | i | 0.63 | i | -11.3 | / | /
CCN1C=C(Cc2ccc(F)cc2)C2=C(C1)C(c1ccc(F)cc1)C(C#N)=C(N)O2 (stereo not drawn) | i | i | -9.72* | -1.57 | i | -12.0 | 110.3* | i
Cc1cc2oc(C(=O)N(Cc3ccccc3)C3CCS(=O)(=O)C3)c(C)c2cc1C (stereo not drawn) | i | i | -11* | -1.61 | i | -13.5 | 92.3* | i
N#Cc1cccc(NC(=O)c2cncn2-c2ccccc2)c1 | i | i | i | 0 | i | -6.5 | / | /
O=C(O)C1C2C=CC(C2)C1C(=O)NCc1ccc2c(c1)OCO2 (stereo not drawn) | i | i | -8.95* | -0.58 | i | -0.7 | 89.7* | i
CN(C)c1ccc2c3c(cccc13)C(=O)N(c1ccccc1)C2=O | i | i | / | 1.44 | i | -11.7 | / | /
CCN(Cc1ccccc1)C(=O)Cc1c[nH]c2ccccc12 | i | i | i | -0.18 | i | -9.6 | / | /
COc1ccc(-c2cc3ccccc3oc2=O)cc1NC(=O)c1ccc(Br)o1 | i | i | i | -0.76 | i | -0.7 | / | /
CN(CCOc1ccc(Cl)cc1)CC(=O)Nc1ccc(OC(F)(F)F)cc1 | i | i | -9.12* | -1.02 | i | -4.5 | 108.3* | 0.154*
COCCCNC(=O)Cc1c(C)c2c(cc(C)c3c(C(C)(C)C)coc32)oc1=O | i | i | i | -1.05 | i | -4.8 | / | /
O=C(Nc1ccccc1N1CCOCC1)c1cccc(NS(=O)(=O)c2ccc(F)c(F)c2)c1 | i | i | -8.73* | -1.22 | i | -10.4 | 94.3* | 0.159*
COc1ccc(C(=O)Nn2cnnc2)cc1OC | i | i | i | 0.69 | i | -10.4 | / | /
CCN(CC)S(=O)(=O)c1ccc(-c2cc(C(=O)OC)sc2C(F)(F)F)cc1 | i | i | -9.7* | 2.49 | i | -8.3 | 109.0* | i
O=C(N/N=C/c1cccc(Oc2ccccc2)c1)c1ccccc1Br | i | i | -12.4* | -1.92 | i | 1.3 | 90.7* | i
CCCNC(=O)c1ccccc1NC(=O)c1cccc(-n2cnnn2)c1 | / | / | i | / | / | / | / | /
C=CCOc1ccc(C(=O)n2cc(C(=O)OC)c3ccccc32)cc1 | i | i | -9.28* | -0.45 | i | -1.8 | 113.7* | i
CC(C)CCC[C@@H](C)[C@H]1CC[C@H]2[C@@H]3C(=O)C=C4C[C@@H](O)CC[C@]4(C)[C@H]3CC[C@]12C | i | i | i | -1.02 | i | -6.4 | / | /
CC1SCC(NC(=O)c2ccccc2Cl)CS1 (stereo not drawn) | i | i | i | -0.47 | i | -8.1 | / | /
CCC(C)(c1ccc(C(=O)OC)s1)c1ccc(C(=O)OC)s1 | i | i | -9.06* | -2.09 | i | -6.8 | 119.0* | 0.141*
CN(CCOc1ccccc1)CC(=O)Nc1cccc(Br)c1 | i | i | -9.16* | 0.03 | i | -14.3 | 94.3* | i
SMILES | KCNK9 inh | KCNQ1 act | KCNK3 inh | Kir21 block | KCNQ1 inh | hERG protect | KCNK3 confirm | KCNK3 uninduced
Clc1ccccc1C(c1ccccc1)(c1ccccc1)n1ccnc1 | -17.9* | i | -11* | -0.68 | i | -14.2 | 129.3* | 0.133*
O=C(NC(=O)c1c(F)cccc1F)Nc1cccc(Oc2ncc(Cl)cn2)c1 | / | / | i | / | / | / | / | /
CCOC(=O)c1c(C)c(C(=O)NCCN2CCOCC2)c(C)n1CC | i | i | i | -1.69 | i | -9.5 | / | /
O=C(CNCc1ccccn1)Nc1ccc([N+](=O)[O-])cc1C(=O)Nc1ccccc1F | i | i | i | -1.4 | i | -11.1 | / | /
Cc1ccccc1C(=O)NC(=S)N(C)C1CCCCC1 | i | i | i | 2.91 | i | -4.3 | / | /
COc1ccc(-c2cc(C(F)(F)F)n3ncc(C(=O)NCc4ccco4)c3n2)cc1 | i | i | i | -1.17 | i | -5.9 | / | /
COc1ccc(C2C(C(=O)c3cccs3)=C(O)C(=O)N2CCN2CCOCC2)c(OC)c1 (stereo not drawn) | i | i | i | -0.14 | i | -1.1 | / | /
CCCN1C(=O)/C(=N\OCC(=O)NC23CC4CC(CC(C4)C2)C3)c2ccccc21 | i | i | i | 0.05 | i | -8.8 | / | /
O=C(Nc1ccccc1N1CCN(c2ccccc2)CC1)c1ccccc1 | i | i | -9.54* | 1.19 | i | -4.2 | 113.3* | 0.132*
O=C(c1ccccc1OCc1ccc(Cl)cc1)N1CCN(c2ccccn2)CC1 | i | i | -9* | -1.75 | i | -17.7 | 119.0* | i
Cc1sc(NC(=O)c2ccco2)nc1-c1ccc2c(c1)CC(C)N2C(=O)C1CC1 (stereo not drawn) | i | i | -9.43* | -1.23 | 6* | -20.5 | 101.3* | i
Cc1cc(C)c2nc3sc(C(=O)N4CCOCC4)c(N)c3cc2c1 | i | i | -10.7* | -1.45 | i | -22.2 | 115.0* | 0.133*
CCN1C(=O)c2cccc3c(Cl)ccc(c23)C1=O | i | i | i | 0.14 | i | -4.8 | / | /
Cc1ccc(NC(=O)CN(C)C(=O)c2cccc(Br)c2)cc1 | i | i | i | -0.23 | i | -1.7 | / | /
CCCN(CCC)c1nc(C#N)nc(N(CCC)CCC)n1 | i | i | -11.2* | -0.91 | i | -19.2 | 101.7* | i

Bioassay records from PubChem.
